Assay results published in paper PMC4153604 (European journal of medicinal chemistry, 2014).

Columns and labels:
Type in all cases: cell-based
[1] = test system: MIA PaCa-2 pancreatic cancer cells; assay: Cell viability, resazurin assay; details: 20 µM, 48 h, 5% FBS
Method in brief: (§1)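 Cell lines were maintained at 37°C, 5% CO2 to about 80% confluence: BxPC-3 in RPMI 1640, MIA PaCa-2 in DMEM, each with 10% FBS and penicillin/streptomycin. Trypsinized cells were plated at 1 × 10^4/well in 5% FBS medium and treated with 0–20 µM for 48 h. Resazurin (0.02% in DPBS) was added; fluorescence (ex 560/em 590 nm) was read after 2 h. EC50 came from nonlinear regression.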

[2] = test system: BxPC-3 pancreatic cancer cells; assay: Cell viability, resazurin assay; details: 20 µM, 48 h, 5% FBS
Method in brief: as §1

[3] = test system: MIA PaCa-2 cells; assay: Apoptosis assay, AO/EB staining; details: 0.5, 1 and 2 µM, 48 h, 5% FBS
Method in brief: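 MIA PaCa-2 cells (5 × 10^4 per chamber-slide well) exposed to test compound at 0.5, 1 and 2 µM for 48 h in medium with 5% FBS. Stained with AO/EB (10 µg/mL each) and imaged by fluorescence microscopy (x40, 480/30 nm excitation). Green intact nuclei scored as viable; orange-red, condensed nuclei as apoptotic. Images representative of triplicate experiments.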

[4] = listed as farnesylthiosalicylamide

## CC(C)=CCC/C(C)=C/CC/C(C)=C/CSc1ccccc1C(N)=O [FTSA, S-t, t farnesylthiosalicylic amide]
[1]; [4]
  effect on viability of the cells: ineffective
[2]; [4]
  effect on viability of the cells: ineffective

## CC(C)=CCC/C(C)=C/CC/C(C)=C/CSC[C@H](NC(=O)CCCCCN1CCN(C)CC1)C(=O)NC1CCCCCCC1 [8e, L-((4-methylpiperazinyl)hexanoyl)-S-(trans, trans-farnesyl) cysteine cyclooctylamide]
[3]
  mode of cell death (AO/EB staining): signs of apoptosis were observed

## CC(C)=CCC/C(C)=C/CC/C(C)=C/CSc1ccccc1C(=O)O [FTS, S-t, t farnesylthiosalicylic acid]
[1]; listed as salirasib
  effect on viability of the cells: ineffective
[2]; listed as salirasib
  effect on viability of the cells: ineffective
